Screens from PubChem BioAssay.
Only some compounds are listed: those with a hit (about 2.1% of all), similar ones and a draw of the others.
CD11b adhes inh = blocks human CD11b/CD18 adhesion to fibrinogen; AID 1497; actives 0.54% (n = 93,000); inhibition, % at 10 µM; K562 CD11b/CD18 adhesion to fibrinogen, ATPlite luminescence; Mn2+ added to activate the integrin; P05107+P11215;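 active = primary inhibition of 50% or more at 10 µM, then 40% or more on retest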
TNAP act DEA = activators of human TNAP at intermediate phosphate acceptor. P05186. purified TNAP, CDP-star luminescence, 100 mM DEA, 30 min; active compounds read high; scale: 0 levamisole-inhibited, 1 vehicle-only enzyme. activation factor at 20 µM. 64,000 tested, under 10 active;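 active = activation factor of at least 2 at 20 µM, relative to controls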
RORa activator = activates the human nuclear receptor RORA. AID 560. activation, % at 10 µM. actives 1.5% (n = 65,000). CHO-K1 Gal4-RORA LBD luciferase reporter, luminescence; percent increase over mock-subtracted basal signal;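 active = activation above the mean of all tested compounds plus 3 SD, cut at about 49% in these data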
MT1-MMP txn act = activates MT1-MMP transcription | HT1080 MT1-MMP promoter luciferase reporter, luminescence, overnight; active compounds read high | activation factor at 10 µM | actives 0.16% (n = 86,000) | AID 750;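 active = activation factor of at least 2 for MT1-MMP transcription at 10 µM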
Mac1 fbg enh = enhancers of human CD11b/CD18 binding to fibrinogen; K562 CD11b/CD18 adhesion to fibrinogen, ATPlite luminescence; P05107+P11215; activation, % at 10 µM; actives 0.07% (n = 93,000);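 active = 10 µM primary screen giving 50% or more activity, confirmed by 40% or more on retest at that dose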
SF-1 act = activators of human nuclear receptor SF-1; Q13285; CHO-K1 Gal4-SF-1 LBD luciferase reporter; % increase over DMSO SF-1-specific signal; activation, % at 10 µM; actives 1.9% (n = 65,000); AID 522;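 active = activation above the mean activation of all tested compounds plus 3 SD, cut at about 50% in these data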
Target sequence (Q13285 whole entry, looked up, the tested form may be a part): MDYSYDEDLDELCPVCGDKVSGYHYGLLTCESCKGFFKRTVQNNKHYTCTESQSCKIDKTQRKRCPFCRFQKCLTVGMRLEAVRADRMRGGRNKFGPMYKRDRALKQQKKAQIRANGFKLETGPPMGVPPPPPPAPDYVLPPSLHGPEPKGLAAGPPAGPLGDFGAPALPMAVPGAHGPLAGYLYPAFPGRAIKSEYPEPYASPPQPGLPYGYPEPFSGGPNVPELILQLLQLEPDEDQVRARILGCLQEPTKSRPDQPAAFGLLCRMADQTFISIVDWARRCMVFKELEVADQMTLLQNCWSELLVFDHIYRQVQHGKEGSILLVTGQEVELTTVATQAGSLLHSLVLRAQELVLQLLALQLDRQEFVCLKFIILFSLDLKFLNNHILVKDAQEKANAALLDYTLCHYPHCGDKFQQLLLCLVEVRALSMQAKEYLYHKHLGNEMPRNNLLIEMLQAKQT
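Test system: CHO-K1 cells co-transfected with Gal4 DBD–human SF-1 LBD, 5xGal4 luciferase reporter. Quantity: 4,000 cells per well. Compound: 10 µM only. Incubation: compound added 1 h post-seeding, 20 h exposure at 37 °C, 5% CO2. Detection: SteadyLite luciferase luminescence. Replication: one test per compound.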
Hits are given with their value; i = inactive; nt = not tested or not shown.

SMILES	CD11b adhes inh	TNAP act DEA	RORa activator	MT1-MMP txn act	Mac1 fbg enh	SF-1 act
COc1ccc(C(=O)Cc2ccc(OC)c(OC)c2)c(OC)c1	i	nt	nt	i	i	nt
C=CCn1c(NC(=O)c2ccccc2Cl)c(C#N)c2nc3ccccc3nc21	97	i	i	i	i	i
O=C(Nc1ccc(Cl)c(Cl)c1)N1CC=CCC1	i	i	58	i	i	55
CCCc1cc(C(=O)NC2CCCCC2)no1	i	i	i	i	i	54
CCOC(=O)Nc1ccc2c(c1)Nc1ccccc1S2	i	i	53	i	i	i
COc1ccc(Nc2nc(C)c3ccccc3n2)cc1	i	i	55	2.1	i	99
Cc1c(C(=O)Nc2ccccc2)sc2nc(-c3ccccc3)cn12	i	i	58	nt	i	54
O=C(NCc1cc(C(F)(F)F)cc(C(F)(F)F)c1)C1CC(c2cccc([N+](=O)[O-])c2)=NO1 (centres undefined)	i	nt	nt	nt	i	nt
O=c1sc(Nc2ccccc2)nc2ccsc12	i	i	70	nt	i	56
Cn1c(CSc2ccccc2)c(C#N)c2ccccc21	i	i	61	i	i	i
CC(C)c1cc(C(=O)NC2CCCCC2)no1	nt	i	i	i	nt	54
Cc1ccc2nc(SCC(=O)N3CCCC3)[nH]c2c1	i	i	74	i	i	53
CCOc1ccc(C2OC(=O)Cc3cc(OC)c(OC)cc32)cc1 (centres undefined)	i	nt	nt	nt	i	nt
Nc1nc(CN2CCCCCC2)nc(Nc2ccccc2)n1	i	nt	nt	i	i	nt
CCOc1ccc(OCC)c(NC(=O)C2CCCN2S(=O)(=O)c2cccc3cccnc23)c1 (centres undefined)	i	i	i	i	i	58
COc1ccc(S(=O)(=O)N(C)c2ccc(C(N)=O)cc2)cc1	i	nt	nt	i	i	nt
Cc1ccc(-c2cnc(-c3ccncc3)o2)cc1	i	i	58	i	i	65
Cc1[nH]n(-c2ccccc2)c(=O)c1N=Nc1nccs1	56	nt	nt	nt	i	nt
Cc1cccnc1NC(=O)Nc1cccs1	i	nt	nt	i	i	nt
CN1CCOCCOCCN(C)C1=O	i	nt	nt	i	i	nt
N#CCSc1n[nH]c2nc3c(c(=O)n12)C1(CCCC1)Cc1ccccc1-3	78	i	i	i	i	i
Cc1nc(NC(=O)c2ccc(Br)s2)sc1C(=O)N(C)C	i	i	70	i	i	107
COCCn1c(C)cc(C(=O)COC(=O)C23CC4CC(CC(O)(C4)C2)C3)c1C	i	i	i	i	i	77
S=C(Nc1ccc(Cl)c(Cl)c1)NN1CCOCC1	i	nt	nt	nt	i	nt
O=C(Nc1ccc(Cl)cn1)c1cccc(F)c1	i	i	105	i	i	95
SMILES	CD11b adhes inh	TNAP act DEA	RORa activator	MT1-MMP txn act	Mac1 fbg enh	SF-1 act
COc1ccc(S(=O)(=O)N2CCOCC2)cc1NC(=O)c1cccc2c(=O)c(C)c(-c3ccccc3)oc12	i	nt	nt	nt	i	nt
Cc1ccc(C(=O)c2oc3ccccc3c2N)cc1	nt	nt	nt	i	nt	nt
CC(C)C(=O)Nc1cccc(-c2nc3ccccc3o2)c1	i	i	i	i	i	52
CCOC(=O)c1ccccc1NC1c2ccccc2C(=O)N1c1ccc(C)cn1 (centres undefined)	i	i	i	nt	i	62
COC(=O)c1ccc(C(/C=C/[C@@H](C)C(=O)NCCN2CCCC2)NC(=O)OCc2ccccc2)cc1 (some centres undefined)	nt	nt	nt	i	nt	nt
CC(OC(=O)c1nn(C(C)C)c(=O)c2ccccc12)C(=O)Nc1ncc(Cl)cc1Cl (centres undefined)	i	nt	nt	nt	i	nt
C/C(=N\NC(=O)c1nonc1N)c1cccs1	i	nt	nt	nt	i	nt
Cc1ccc(CSc2nc3ccncc3[nH]2)cc1	101	nt	nt	nt	i	nt
COc1ccc(-c2nc(-c3cccc(C)c3)no2)cc1OC	nt	i	61	i	nt	59
C=C(C)CNC(=S)N/N=C1\CCCCc2ccccc21	i	nt	nt	nt	i	nt
Cc1ccc(S(=O)(=O)/N=C2/C=C(C3C(=O)CC(C)(C)CC3=O)C(=O)c3ccccc32)cc1	i	nt	nt	2.1	i	nt
COc1ccc(OCc2cccc(C(=O)O)c2)cc1	i	i	i	i	i	i
CC(=O)C(C)Oc1ccc2c3c(c(=O)oc2c1)CCCCC3 (centres undefined)	i	i	i	i	i	54
CCCc1cc(C(=O)N(C2CCCCC2)C2CCCCC2)no1	i	i	i	i	i	i
Cc1nn(-c2cccc(Cl)c2)c2nc(C(F)(F)F)[nH]c(=O)c12	102	nt	nt	nt	i	nt
COc1ccc(C(=O)c2ccc(OC)c(OC)c2)cc1OC	nt	i	i	i	nt	i
